Measurements: ChEMBL document CHEMBL1125117, “Substituted 1,3-dihydro-2H-pyrrolo[2,3-b]pyridin-2-ones as potential antiinflammatory agents” (1990)

How the values were obtained:
Rattus norvegicus [1] = assay: In vivo inhibitory activity against cells in reverse passive Arthus reaction (RPAR) assay at dose 25 mg/kg in the pleural cavity of rats.; type: functional
Outline: (§1)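 Male rats, five per group, dosed orally 1 h before iv BSA antigen (5 mg). Rabbit anti-BSA IgG (0.5 mg) given intrapleurally 30 min later. At 4 h, pleural exudate volume was measured and neutrophils counted (Coulter) after saline-EDTA lavage. Reported as % reduction in cells and fluid relative to control.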

Rattus norvegicus [2] = assay: In vivo inhibitory activity against fluid in reverse passive Arthus reaction (RPAR) assay at dose 25 mg/kg in the pleural cavity of rats.; type: functional; outline: as §1
[3] = target: T1, Polyunsaturated fatty acid 5-lipoxygenase (Homo sapiens) (UniProt P09917); assay: In vitro inhibitory activity against 5-lipoxygenase in human polymorphonuclear (PMN) cells; conditions: concentration not given here
T1 sequence (whole entry): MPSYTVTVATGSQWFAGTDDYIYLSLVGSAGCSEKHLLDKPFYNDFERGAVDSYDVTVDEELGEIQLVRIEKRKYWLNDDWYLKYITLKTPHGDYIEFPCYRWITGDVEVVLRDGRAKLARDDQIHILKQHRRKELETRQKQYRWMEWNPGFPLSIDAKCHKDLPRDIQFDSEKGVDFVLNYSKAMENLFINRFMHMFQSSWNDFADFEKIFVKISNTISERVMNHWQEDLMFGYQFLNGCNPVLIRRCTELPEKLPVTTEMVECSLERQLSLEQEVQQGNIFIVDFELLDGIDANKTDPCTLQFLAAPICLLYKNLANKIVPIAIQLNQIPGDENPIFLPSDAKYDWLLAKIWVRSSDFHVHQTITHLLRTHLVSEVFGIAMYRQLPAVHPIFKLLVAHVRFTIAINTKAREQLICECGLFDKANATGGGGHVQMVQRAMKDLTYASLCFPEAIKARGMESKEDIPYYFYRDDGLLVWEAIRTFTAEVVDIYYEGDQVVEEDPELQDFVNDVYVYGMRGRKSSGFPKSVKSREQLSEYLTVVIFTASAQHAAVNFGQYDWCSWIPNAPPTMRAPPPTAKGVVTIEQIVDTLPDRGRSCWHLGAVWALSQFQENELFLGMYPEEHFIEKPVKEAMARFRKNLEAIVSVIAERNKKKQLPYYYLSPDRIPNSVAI
Outline: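 Human PMN neutrophils (2×10^7 cells/mL) in HEPES buffer with 1 mM CaCl2, preincubated 4 min with test compound in DMSO vehicle. Then stimulated with [14C]arachidonic acid plus calcium ionophore A23187 for 5 min and stopped with methanol. 5-HETE was quantitated by HPLC. Reported as % inhibition versus vehicle, tested at 15 μM.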

Rattus norvegicus [4] = assay: In vivo effect on prostaglandin and leukotriene mediated production in rat pleural cavity was assessed by the inhibition of LTE4 in 5-lipoxygenase/ cyclooxygenase at dose 25 mg/kg; type: functional
Outline: (§2)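 Rat reversed passive Arthus pleurisy, oral dosing 1 h before challenge. BSA given iv (5 mg), then rabbit anti-BSA IgG intrapleurally 30 min later. At 4 h, exudate was collected into indomethacin/NDGA and its volume recorded. Neutrophils were counted by Coulter counter. TXB2 and LTE4 in ethanol-extracted supernatant were measured by RIA with tritiated recovery spikes. Reported as % inhibition versus control.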

Rattus norvegicus [5] = assay: In vivo effect on prostaglandin and leukotriene mediated production in rat pleural cavity was assessed by the inhibition of cell influx in 5-lipoxygenase/ cyclooxygenase at dose 25 mg/kg; type: functional; outline: as §2
Rattus norvegicus [6] = assay: In vivo effect on prostaglandin and leukotriene mediated production in rat pleural cavity was assessed by the inhibition of fluid volume in 5-lipoxygenase/ cyclooxygenase at dose 25 mg/kg; type: functional; conditions: for inhibition in vivo at 25 mg/kg: Rattus norvegicus, Pleural cavity; for Inhibition: 25 mg/kg; outline: as §2
Rattus norvegicus [7] = assay: In vivo antiinflammatory activity against edema formation in the noninjected(secondary) paw of the rat (before edema stimulation) at dose 25 mg/kg; type: functional
Outline: (§3)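 Adjuvant arthritis in rats, prophylactic regimen. Oral dosing began 1 h before challenge and continued for 21 consecutive days. Heat-killed M. tuberculosis in paraffin oil (6 mg/mL), 0.1 mL injected into the left hind paw, with methylcellulose-treated controls. Both hind paw volumes measured by plethysmograph on day 21. Reported as % change relative to control.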

Rattus norvegicus [8] = assay: In vivo antiinflammatory activity against edema formation in the injected(primary) paw of the rat(before edema stimulation) at dose 25 mg/kg; type: functional; outline: as §3
[9] = target: Cyclooxygenase (Homo sapiens) (UniProt P35354+P23219); assay: In vitro inhibitory activity against Prostaglandin G/H synthase in human platelets; set-up: concentration or dose not given beside the values; conditions: concentration not given here
Outline: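 Human platelets (2×10^5/mL) in HEPES buffer with 0.5 mM EGTA and 1.5 mM CaCl2, incubated 4 min with compound in DMSO vehicle. Then given [14C]arachidonic acid and A23187 ionophore for 5 min and stopped with methanol. HHT was measured by reverse-phase HPLC. Reported as % inhibition of HHT versus vehicle, at 15 μM.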

Rattus norvegicus [10] = assay: In vivo effect on prostaglandin and leukotriene mediated production in rat pleural cavity was assessed by the inhibition of TxB2 in 5-lipoxygenase/ cyclooxygenase at dose 25 mg/kg
Rattus norvegicus [11] = assay: In vivo effect on prostaglandin and leukotriene mediated production in rat pleural cavity was assessed by the inhibition of TXB2 in 5-lipoxygenase/ cyclooxygenase at dose 25 mg/kg; type: functional; outline: as §2
Rattus norvegicus [12] = assay: In vivo antiinflammatory activity against edema formation in the injected(primary) paw of the rat(after edema stimulation) at dose 25 mg/kg; type: functional
Outline: (§4)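 Adjuvant arthritis in rats, therapeutic regimen. Heat-killed M. tuberculosis in paraffin oil (6 mg/mL), 0.1 mL injected into the left hind paw. Lesion allowed to develop 7 days before the first oral dose, with methylcellulose-treated controls. Paw volumes measured by plethysmograph, final reading on day 21. Reported as % change in paw volume relative to control.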

Rattus norvegicus [13] = assay: In vivo antiinflammatory activity against edema formation in the noninjected(secondary) paw of the rat (after edema stimulation) at dose 25 mg/kg; type: functional; outline: as §4
Rattus norvegicus [14] = assay: In vivo effect on prostaglandin and leukotriene mediated production in rat pleural cavity was assessed by the inhibition of cell influx in 5-lipoxygenase/ cyclooxygenase at dose 1.0 mg/kg; type: functional; outline: as §2
Rattus norvegicus [15] = assay: In vivo effect on prostaglandin and leukotriene mediated production in rat pleural cavity was assessed by the inhibition of fluid volume in 5-lipoxygenase/ cyclooxygenase at dose 1.0 mg/kg; type: functional; outline: as §2
Rattus norvegicus [16] = assay: In vivo antiinflammatory activity against edema formation in the noninjected(secondary) paw of the rat (after edema stimulation) at dose 2.0 mg/kg; type: functional
Rattus norvegicus [17] = assay: In vivo antiinflammatory activity against edema formation in the noninjected(secondary) paw of the rat (before edema stimulation) at dose 2.0 mg/kg; type: functional; outline: as §3

SMILES | inhibition [3] [%] | inhibition in vivo at 25 mg/kg (Rattus norvegicus [1]) [%] | inhibition in vivo at 25 mg/kg (Rattus norvegicus [2]) [%] | also measured
C[S+]([O-])c1ccc(N2C(=O)C(C)(C)c3cccnc32)cc1 (centres undefined) | 11 | 39 | 0 | –
CC1(C)C(=O)N(c2ccc(F)cc2F)c2ncccc21 | 7 | 61 | 19 | –
CC1(Sc2ccccc2)C(=O)N(c2ccccc2)c2ncccc21 (centres undefined) | – | 0 | 0 | –
CC(C)(C(=O)[O-])c1cccnc1Nc1ccc(Cl)cc1.[Na+] | 0 | – | – | ED50 (Rattus norvegicus [1]): 11.3 mg/kg; ED50 (Rattus norvegicus [2]): 9.6 mg/kg; inhibition in vivo at 25 mg/kg (Rattus norvegicus [4]): 76%; inhibition in vivo at 25 mg/kg (Rattus norvegicus [5]): 62%; inhibition in vivo at 25 mg/kg (Rattus norvegicus [6]): 71%; inhibition in vivo at 25 mg/kg (Rattus norvegicus [7]): 34%; inhibition in vivo at 25 mg/kg (Rattus norvegicus [8]): 14%; inhibition [9]: 28%; TxB2 inhibition (Rattus norvegicus [10]): 81%
CC1(C)C(=O)N(c2ccc(Cl)c(Cl)c2)c2ncccc21 | 0 | 26 | 25 | inhibition in vivo at 25 mg/kg (Rattus norvegicus [4]): 46%; inhibition in vivo at 25 mg/kg (Rattus norvegicus [5]): 26%; inhibition in vivo at 25 mg/kg (Rattus norvegicus [6]): 25%; inhibition [9]: 0%; TxB2 inhibition (Rattus norvegicus [10]): 44%
CCC1(CC)C(=O)N(c2ccccc2)c2ncccc21 | 12 | 13 | 0 | –
CCC1(C)C(=O)N(c2ccccc2)c2ncccc21 (centres undefined) | 13 | 36 | 12 | –
CC1(Cc2ccccc2)C(=O)N(c2ccccc2)c2ncccc21 (centres undefined) | 17 | 9 | 0 | –
CC1(C)C(=O)N(c2ccccc2Cl)c2ncccc21 | 0 | 14 | 3 | –
CC1(C)C(=O)N(c2cc(Cl)cc(Cl)c2)c2ncccc21 | – | 49 | 33 | –
CC1(C)C(=O)N(c2ccc(Cl)cc2)c2ccccc21 | – | 0 | 0 | –
CC1(C)C(=O)Nc2ncccc21 | – | 46 | 38 | –
CC(C)c1ccc(N2C(=O)C(C)(C)c3cccnc32)cc1 | 0 | 29 | 6 | –
CC1(C)C(=S)N(c2ccc(Cl)cc2)c2ncccc21 | 17 | 41 | 42 | –
CN1C(=O)C(C)(C)c2cccnc21 | – | 69 | 53 | inhibition in vivo at 25 mg/kg (Rattus norvegicus [11]): 17%; inhibition in vivo at 25 mg/kg (Rattus norvegicus [5]): 69%; Inhibition (Rattus norvegicus [6]): 53%; inhibition in vivo at 25 mg/kg (Rattus norvegicus [6]): 53%
COc1ccc2c(c1)c(CC(=O)O)c(C)n2C(=O)c1ccc(Cl)cc1 [INDOMETHACIN] | – | – | – | inhibition in vivo at 1 mg/kg (Rattus norvegicus [14]): 48%; inhibition in vivo at 1 mg/kg (Rattus norvegicus [15]): 24%; inhibition in vivo at 2 mg/kg (Rattus norvegicus [16]): 88%; inhibition in vivo at 2 mg/kg (Rattus norvegicus [17]): 70%
CC1(C)C(=O)N(c2cccc(Cl)c2)c2ncccc21 | 3 | 51 | 49 | inhibition in vivo at 25 mg/kg (Rattus norvegicus [4]): 59%; inhibition in vivo at 25 mg/kg (Rattus norvegicus [5]): 51%; inhibition in vivo at 25 mg/kg (Rattus norvegicus [6]): 49%; inhibition in vivo at 25 mg/kg (Rattus norvegicus [7]): 31%; inhibition in vivo at 25 mg/kg (Rattus norvegicus [8]): 0%; inhibition [9]: 0%; TxB2 inhibition (Rattus norvegicus [10]): 62%

Continued, in another order:

inhibition [3] [%] | SMILES | inhibition in vivo at 25 mg/kg (Rattus norvegicus [1]) [%] | inhibition in vivo at 25 mg/kg (Rattus norvegicus [2]) [%] | also measured
11 | CC1(C)C(=O)N(c2ccc(Br)cc2)c2ncccc21 | 46 | 55 | –
23 | CSc1ccc(N2C(=O)C(C)(C)c3cccnc32)cc1 | 29 | 37 | –
13 | CC1(C)C(=O)N(c2ccc(S(C)(=O)=O)cc2)c2ncccc21 | 42 | 0 | –
21 | CSC1(C)C(=O)N(c2ccccc2)c2ncccc21 (centres undefined) | 34 | 53 | –
20 | CC1(C)C(=O)N(c2ccc(Cl)cc2Cl)c2ncccc21 | 16 | 8 | –
7 | Cc1c(Cl)cccc1N1C(=O)C(C)(C)c2cccnc21 | 14 | 0 | –
34 | CC1(C)C(=O)N(c2cccc(C(F)(F)F)c2)c2ncccc21 | 35 | 10 | –
34 | CC1(C)C(=O)N(c2ccc(Cl)cc2)c2ncc(Br)cc21 | 29 | 0 | –
11 | COc1ccc(N2C(=O)C(C)(C)c3cccnc32)cc1 | 63 | 42 | inhibition in vivo at 25 mg/kg (Rattus norvegicus [11]): 34%; inhibition in vivo at 25 mg/kg (Rattus norvegicus [5]): 63%; inhibition in vivo at 25 mg/kg (Rattus norvegicus [7]): 0%; inhibition in vivo at 25 mg/kg (Rattus norvegicus [8]): 0%
6 | CC(C)N1C(=O)C(C)(C)c2cccnc21 | 34 | 14 | –
2 | CC1(C)C(=O)N(Cc2ccccc2)c2ncccc21 | 12 | 12 | –
0 | CC1(F)C(=O)N(c2ccccc2)c2ncccc21 (centres undefined) | 50 | 35 | –
13 | CCCCC1(C)C(=O)N(c2ccccc2)c2ncccc21 (centres undefined) | 21 | 5 | –
26 | CC1(C)C(=O)N(Cc2ccc(Cl)cc2)c2ncccc21 | 6 | 0 | –
13 | CC1(C)C(=O)N(c2ccc(Cl)cc2)c2ncccc21 | – | – | ED50 (Rattus norvegicus [1]): 4.5 mg/kg; ED50 (Rattus norvegicus [2]): 27.9 mg/kg; inhibition in vivo at 25 mg/kg (Rattus norvegicus [11]): 78%; inhibition in vivo at 25 mg/kg (Rattus norvegicus [5]): 73%; Inhibition (Rattus norvegicus [6]): 83%; inhibition in vivo at 25 mg/kg (Rattus norvegicus [6]): 83%; inhibition in vivo at 25 mg/kg (Rattus norvegicus [7]): 65%; inhibition in vivo at 25 mg/kg (Rattus norvegicus [12]): 31%; inhibition in vivo at 25 mg/kg (Rattus norvegicus [8]): 13%; inhibition in vivo at 25 mg/kg (Rattus norvegicus [13]): 54%; inhibition [9]: 47%
0 | COCCSC1(C)C(=O)N(c2ccccc2)c2ncccc21 (centres undefined) | 26 | 23 | –
0 | CC1C(=O)N(c2ccccc2)c2ncccc21 (centres undefined) | 29 | 18 | –
